Measured values published in ChEMBL document CHEMBL3132844, “Acyl protein thioesterase inhibitors as probes of dynamic S-palmitoylation” (Medchemcomm, 2014).

Columns and labels:
[1] = target: T1, Acyl-protein thioesterase 2 (Homo sapiens, UniProt O95372); assay: Inhibition of APT2 (unknown origin) by FluPol-ABPP assay
Method in brief: (§1)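 Fluorescence polarization competitive ABPP (FluoPol-ABPP) in high-throughput format. Recombinant human APT enzyme was preincubated with candidate inhibitor at 10 µM. FP-TAMRA was then added for a short, time-dependent reaction under non-equilibrium conditions. Read-out was the polarization signal of probe labeling of the active site.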

[2] = target: T2, Acyl-protein thioesterase 1 (Homo sapiens, UniProt O75608); assay: Inhibition of APT1 (unknown origin) by FluPol-ABPP assay; method in brief: as §1
T2 sequence (O75608 whole entry): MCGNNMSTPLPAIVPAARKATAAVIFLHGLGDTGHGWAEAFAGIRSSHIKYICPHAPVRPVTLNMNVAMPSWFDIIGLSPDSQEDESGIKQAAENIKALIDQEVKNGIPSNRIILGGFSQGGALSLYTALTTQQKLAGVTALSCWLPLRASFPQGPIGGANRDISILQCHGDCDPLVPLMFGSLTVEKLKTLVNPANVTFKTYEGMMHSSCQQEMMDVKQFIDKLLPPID

[3] = target: T1, Acyl-protein thioesterase 2; assay: Inhibition of human APT2
Method in brief: (§2)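 Potency and selectivity were measured by gel-based competitive ABPP. The enzyme source was preincubated with inhibitor, then labeled with a fluorophosphonate activity-based probe. Residual active-site labeling was visualized in-gel.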

[4] = target: T3, sn-1-specific diacylglycerol lipase ABHD11 (Homo sapiens, UniProt Q8NFV4); assay: Inhibition of ABHD11 (unknown origin); method in brief: as §2
T3 sequence (Q8NFV4 whole entry): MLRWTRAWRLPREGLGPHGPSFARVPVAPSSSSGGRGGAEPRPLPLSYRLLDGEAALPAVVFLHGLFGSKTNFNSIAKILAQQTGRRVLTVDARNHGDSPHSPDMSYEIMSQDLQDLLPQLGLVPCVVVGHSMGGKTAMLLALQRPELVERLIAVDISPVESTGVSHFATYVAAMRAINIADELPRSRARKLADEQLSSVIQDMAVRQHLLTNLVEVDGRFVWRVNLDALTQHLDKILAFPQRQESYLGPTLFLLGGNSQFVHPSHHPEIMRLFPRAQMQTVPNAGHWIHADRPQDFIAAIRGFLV

[5] = target: T2, Acyl-protein thioesterase 1; assay: Inhibition of human APT1; method in brief: as §2
[6] = target: T1, Acyl-protein thioesterase 2; assay: Inhibition of APT2 (unknown origin)
[7] = target: T1, Acyl-protein thioesterase 2; assay: Inhibition of APT2 (unknown origin) by enzyme kinetic assay
[8] = Inhibition of Toxoplasma gondii ASH1
Method in brief: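 The Toxoplasma gondii APT homologue TgASH1 was assayed by competitive ABPP. The inhibitor was preincubated, followed by activity-based probe labeling. Loss of probe labeling of TgASH1 was scored across inhibitor concentrations.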

[9] = target: T2, Acyl-protein thioesterase 1; assay: Inhibition of APT1 (unknown origin)

T1 sequence (O95372 whole entry): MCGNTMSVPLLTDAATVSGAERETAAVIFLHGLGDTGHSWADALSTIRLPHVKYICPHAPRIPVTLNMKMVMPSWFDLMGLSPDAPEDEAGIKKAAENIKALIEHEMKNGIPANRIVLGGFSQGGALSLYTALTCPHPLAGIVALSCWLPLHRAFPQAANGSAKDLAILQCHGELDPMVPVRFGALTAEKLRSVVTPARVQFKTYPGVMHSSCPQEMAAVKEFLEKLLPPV

SMILES	IC50 [3] [nM]	IC50 [4] [nM]	IC50 [5] [nM]	other results
COc1ccc(N2CCN(C(=O)c3cc4c(s3)-c3ccccc3S(=O)(=O)C4)CC2)cc1				Ki [1]: 230 nM; Ki [2]: > 10000 nM
CCC1CCCCN1C(=O)n1ncc(C(O)(c2ccccc2)c2ccccc2)n1 (stereo not drawn)	> 10000	< 30	> 10000	
CC(C)(C)C1CCN(C(=O)n2ncc(C(O)(c3ccccc3)c3ccccc3)n2)CC1	30	< 30	17	
CCCCCCCCCC[C@@H]1C(=O)O[C@H]1CCCCS(=O)(=O)CCCN(C)C				IC50 [6]: 19.6 nM
CN(C)CCOB(c1ccccc1)c1ccc(COCc2ccc(B(OCCN(C)C)c3ccccc3)cc2)cc1				Ki [7]: 730 nM
O=C(N1CCCCC1)n1ncc(C(O)(c2ccccc2)c2ccccc2)n1	200	< 30	< 30	
CCCOc1oc(=O)c2cc(N)ccc2c1Cl				IC50 [8]: 1320 nM
O=C(CN1CCN(C(=O)c2ccco2)CC1)Nc1cc(C(F)(F)F)ccc1Cl				Ki [1]: > 10000 nM
CCCCCCCCCC[C@@H]1C(=O)O[C@H]1CCc1ccc(OC)c(OC)c1 [PALMOSTATIN B]				IC50 [6]: 37.7 nM; Ki [6]: 34 nM; IC50 [9]: 5.4 nM
